# Experimental data reported in ChEMBL document CHEMBL4428100, “Versatile Picklocks To Access All Opioid Receptors: Tuning the Selectivity and Functional Profile of the Cyclotetrapeptide c[Phe-d-Pro-Phe-Trp] (CJ-15,208)” (J Med Chem, 2016).
# Active and inactive are the calls of the source. The calls are words filed in the database; no cut-off is given here. Non-standard residues stand in square brackets, D forms with d. Residues, ends and D or L forms follow the SMILES beside them.
# Columns and labels:
# [1] = target: T1, Kappa-type opioid receptor (Homo sapiens, UniProt P41145); assay: Binding affinity to KOR (unknown origin)
# How it was run: (§1)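 Displacement binding on membranes from HEK-293 cells stably expressing cloned human receptors; radioligand [³H]diprenorphine for DOR, [³H]U69,593 for KOR. Compounds tested at 10⁻¹²–10⁻⁴ M, incubated 90 min at 25°C in 100 mM Tris-HCl with 0.3% BSA. Nonspecific binding defined with cold ligand. Filter-bound radioactivity counted by liquid scintillation. Ki from IC50 via Cheng-Prusoff. Run in triplicate.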
# Mu-type opioid receptor [2] = target: T2, Mu-type opioid receptor (Homo sapiens, UniProt P35372); assay: Displacement of [3H]DAMGO from human MOR expressed in HEK293 cell membranes incubated for 90 mins by liquid scintillation counting
# How it was run: (§2)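 Compound (10^-12 to 10^-4 M) incubated 90 min at 25°C in 100 mM Tris-HCl with 0.3% BSA. Cold ligands define nonspecific binding. Filters presoaked in 0.3% polyethylenimine; liquid scintillation counting. Ki from IC50 by Cheng-Prusoff; triplicate.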
# [3] = target: T3, Delta-type opioid receptor (Homo sapiens, UniProt P41143); assay: Binding affinity to DOR (unknown origin); how it was run: as §1
# [4] = Antagonist activity against KOR in rabbit vas deferens smooth muscles assessed as inhibition of asimadoline-induced response; conditions: Oryctolagus cuniculus
# Mu-type opioid receptor [5] = target: T2, Mu-type opioid receptor; assay: Binding affinity to MOR (unknown origin)
# How it was run: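 Test compounds were run at 10⁻¹²-10⁻⁴ M, incubated 90 min at 25°C in 100 mM Tris-HCl with 0.3% BSA. Nonspecific binding was defined with cold ligand. Filter-trapped radioactivity was counted by liquid scintillation, with filters presoaked in 0.3% polyethylenimine. Assays were run in triplicate. Ki was derived from IC50 by Cheng-Prusoff.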
# [6] = target: T1, Kappa-type opioid receptor; assay: Displacement of [3H]U69,593 from human KOR expressed in HEK293 cell membranes incubated for 90 mins by liquid scintillation counting; how it was run: as §2
# [7] = target: T3, Delta-type opioid receptor; assay: Displacement of [3H]diprenorphine from human DOR expressed in HEK293 cell membranes incubated for 90 mins by liquid scintillation counting
# Mus musculus [8] = assay: Antinociceptive activity in mouse model of visceral pain assessed as reduction in AcOH-induced stretching or writhing responses dosed intraperitoneally 5 mins before AcOH challenge; assay type: functional
# How it was run: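 Mice given 0.6% w/v AcOH in water ip (0.1 ml/10 g). Compound (0.5-10 mg/kg) or vehicle given ip 5 min earlier. Stretching/writhing counted for 10 min after AcOH. 6-8 mice per group, mean ± SEM; ED50 derived from the dose-response; Dunnett test after ANOVA.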
# Mus musculus [9] = assay: Effect on spontaneous locomotor activity in mouse model of visceral pain at 0.5 to 10 mg/kg, ip dosed 5 mins before AcOH challenge measured within 6 hrs; assay type: ADME, organism-based; conditions: in vivo
# Mus musculus [10] = assay: Antinociceptive activity in mouse model of visceral pain assessed as reduction in AcOH-induced stretching or writhing responses at 10 mg/kg, ip 5 mins before AcOH challenge and co-administered with 30 mg/kg, ip opioid antagonist NLX 15 mins before compound dosing; assay type: functional, organism-based
# Mus musculus [11] = assay: Antinociceptive activity in mouse model of visceral pain assessed as reduction in AcOH-induced stretching or writhing responses at 10 mg/kg, ip 5 mins before AcOH challenge and co-administered with 10 mg/kg, ip DOR antagonist NTD 30 mins before compound dosing; assay type: functional, organism-based
# Mus musculus [12] = assay: Effect on circling behavior in mouse model of visceral pain at 0.5 to 10 mg/kg, ip dosed 5 mins before AcOH challenge measured within 6 hrs; assay type: ADME, organism-based; conditions: in vivo
# [13] = Toxicity in mouse model of visceral pain assessed as induction of straub tail at 0.5 to 10 mg/kg, ip dosed 5 mins before AcOH challenge measured within 6 hrs; assay type: organism-based; conditions: in vivo
# [14] = target: T3, Delta-type opioid receptor; assay: Antagonist activity at human DOR expressed in HEK293 cells assessed as reduction of DPDPE-induced inhibition of forskolin-induced cAMP accumulation by EIA method; assay type: functional, cell-based
# How it was run: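 HEK-293 cells stably expressing hDOR, in serum-free medium with 0.5 mM IBMX, exposed 15 min at 37°C to 10 μM forskolin plus 10 μM DPDPE, with or without compound (0.001 nM-100 μM). cAMP by EIA kit. Triplicate determinations; IC50 as mean ± SE of 5-6 independent experiments.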
# [15] = target: T1, Kappa-type opioid receptor; assay: Antagonist activity at human KOR expressed in HEK293 cells assessed as reduction of U50,488-induced inhibition of forskolin-induced cAMP accumulation by EIA method; assay type: functional, cell-based
# [16] = Stability in mouse serum after 3 hrs by RP-HPLC and ESI-MS analysis; assay type: ADME, cell-free
# How it was run: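 Compound incubated in mouse serum for 3 h to assess enzymatic stability.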
# Mu-type opioid receptor [17] = target: T2, Mu-type opioid receptor; assay type: functional, cell-based, HEK293
# Mu-type opioid receptor [18] = target: T2, Mu-type opioid receptor; assay: Antagonist activity at human MOR expressed in HEK293 cells assessed as reduction of DAMGO-induced inhibition of forskolin-induced cAMP accumulation by EIA method; assay type: functional, cell-based
# Mus musculus [19] = assay: Antinociceptive activity in mouse model of visceral pain assessed as reduction in AcOH-induced stretching or writhing responses at 10 mg/kg, ip 5 mins before AcOH challenge and co-administered with 10 mg/kg, ip KOR antagonist norBNI 10 mins before compound dosing; assay type: functional, organism-based
# Mus musculus [20] = assay: Effect on grooming behavior in mouse model of visceral pain at 0.5 to 10 mg/kg, ip dosed 5 mins before AcOH challenge measured within 6 hrs; assay type: ADME, organism-based; conditions: in vivo
# Mu-type opioid receptor [21] = target: T2, Mu-type opioid receptor; assay: Displacement of [3H]DAMGO from human MOR expressed in HEK293 cell membranes at […] incubated for 90 mins by liquid scintillation counting
# Mu-type opioid receptor [22] = target: T2, Mu-type opioid receptor; assay: Agonist activity at human MOR expressed in HEK293 cells assessed as inhibition of forskolin-induced cAMP accumulation at 10^-12 to 10^-4 M by EIA method; assay type: functional, cell-based
# How it was run: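 Whole HEK-293 cells stably expressing hMOR, in serum-free medium with 0.5 mM IBMX, exposed 15 min at 37°C to 10 μM forskolin with or without compound (0.001 nM-100 μM). cAMP measured by EIA kit. Triplicate determinations; IC50 and Emax (% vehicle) as mean ± SE of 5-6 independent experiments.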
# T2 sequence (P35372 whole entry): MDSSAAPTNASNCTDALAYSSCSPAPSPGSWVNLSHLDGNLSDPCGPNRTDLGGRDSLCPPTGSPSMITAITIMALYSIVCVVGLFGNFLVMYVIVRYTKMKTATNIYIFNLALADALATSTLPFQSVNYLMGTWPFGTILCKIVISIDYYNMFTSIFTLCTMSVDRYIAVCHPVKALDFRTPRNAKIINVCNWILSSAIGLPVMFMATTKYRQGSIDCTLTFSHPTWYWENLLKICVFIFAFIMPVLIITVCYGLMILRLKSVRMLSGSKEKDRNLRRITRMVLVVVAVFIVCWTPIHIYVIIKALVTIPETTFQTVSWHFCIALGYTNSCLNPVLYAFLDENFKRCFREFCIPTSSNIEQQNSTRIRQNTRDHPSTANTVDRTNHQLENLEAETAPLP
# T1 sequence (P41145 whole entry): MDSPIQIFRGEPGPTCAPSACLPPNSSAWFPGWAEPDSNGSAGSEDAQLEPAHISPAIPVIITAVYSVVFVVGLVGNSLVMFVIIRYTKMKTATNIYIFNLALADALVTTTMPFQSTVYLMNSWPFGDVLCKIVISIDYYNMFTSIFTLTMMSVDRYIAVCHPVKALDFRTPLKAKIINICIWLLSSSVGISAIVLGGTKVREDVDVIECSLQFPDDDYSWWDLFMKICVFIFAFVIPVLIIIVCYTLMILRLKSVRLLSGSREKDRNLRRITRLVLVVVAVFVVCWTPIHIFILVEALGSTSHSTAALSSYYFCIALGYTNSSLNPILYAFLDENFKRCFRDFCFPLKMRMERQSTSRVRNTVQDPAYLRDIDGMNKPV
# T3 sequence (P41143 whole entry): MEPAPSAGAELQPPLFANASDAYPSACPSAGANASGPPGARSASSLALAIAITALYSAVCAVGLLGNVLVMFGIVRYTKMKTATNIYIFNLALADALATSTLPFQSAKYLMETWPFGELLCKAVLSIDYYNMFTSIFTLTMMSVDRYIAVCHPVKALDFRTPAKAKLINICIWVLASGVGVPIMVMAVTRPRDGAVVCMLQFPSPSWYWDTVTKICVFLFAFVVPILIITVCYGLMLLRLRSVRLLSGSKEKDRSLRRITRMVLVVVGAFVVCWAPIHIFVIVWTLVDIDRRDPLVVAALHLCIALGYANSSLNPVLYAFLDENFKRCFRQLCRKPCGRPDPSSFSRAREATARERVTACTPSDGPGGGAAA
smiles,measurement,setting,value
O=C1CNC(=O)[C@H](Cc2ccccc2)NC(=O)[C@@H](Cc2c[nH]c3ccccc23)NC(=O)[C@H]2CCCN2C(=O)[C@H](Cc2ccc(O)cc2)N1 (cyclo(FGY[dP][dW])),Activity,[1],1 ×10⁻⁸ M
O=C1N[C@@H](Cc2ccccc2)C(=O)N2CCC[C@@H]2C(=O)N[C@@H](Cc2ccccc2)C(=O)N[C@H]1Cc1c[nH]c2ccccc12 (cyclo(FWF[dP])),Ki,Mu-type opioid receptor [2],0.127 µM
same,IC50,[3],2.6 µM
same,EC50,[4],1.3 µM
same,IC50,[1],0.047 µM
same,IC50,Mu-type opioid receptor [5],0.26 µM
same,Ki,[6],0.032 µM
same,Ki,[7],> 100 µM
O=C1NCCC(=O)N2CCC[C@@H]2C(=O)N[C@@H](Cc2ccccc2)C(=O)N[C@H]1Cc1c[nH]c2ccccc12,inhibition,Mus musculus [8],Dose-dependent effect
same,ED50,Mus musculus [8]; ip,0.64 mg/kg
same,Activity,Mus musculus [9],Non-Toxic
same,Activity,Mus musculus [10],inactive
same,Activity,Mus musculus [11],Active
same,Activity,Mus musculus [12],Non-Toxic
same,Activity,[13],Non-Toxic
same,inhibition,[14],inactive
same,inhibition,[15],inactive
same,Stability,[16],Stable
same,Ki,Mu-type opioid receptor [2],0.0041 µM
same,IC50,Mu-type opioid receptor [17],0.0061 µM
same,inhibition,Mu-type opioid receptor [18],inactive
same,Activity,Mus musculus [19],Active
same,Ki,[6],> 100 µM
same,Ki,[7],> 100 µM
same,Activity,Mus musculus [20],Non-Toxic
C[C@@H]1NC(=O)[C@H](Cc2c[nH]c3ccccc23)NC(=O)[C@@H](Cc2ccccc2)NC(=O)[C@H]2CCCN2C1=O,Ki,Mu-type opioid receptor [2],> 100 µM
same,Ki,[6],> 100 µM
same,Ki,[7],> 100 µM
O=C1NCCCC(=O)N2CCC[C@@H]2C(=O)N[C@@H](Cc2ccccc2)C(=O)N[C@H]1Cc1c[nH]c2ccccc12,inhibition,[14],Dose-dependent effect
same,inhibition,[15],inactive
same,inhibition,Mu-type opioid receptor [21],< 50%
same,Activity,Mu-type opioid receptor [22],inactive
same,IC50,Mu-type opioid receptor [17],0.183 µM
same,inhibition,Mu-type opioid receptor [18],inactive
same,Ki,[6],> 100 µM
same,Ki,[7],0.00308 µM
Cn1cc(C[C@@H]2NC(=O)[C@H](Cc3ccccc3)NC(=O)[C@H]3CCCN3C(=O)[C@H](Cc3ccccc3)NC2=O)c2ccccc21,inhibition,Mu-type opioid receptor [21],< 50%
same,Ki,[6],> 100 µM
same,Ki,[7],> 100 µM
C[C@H]1NC(=O)[C@H](Cc2c[nH]c3ccccc23)NC(=O)[C@H](Cc2ccccc2)NC(=O)[C@H]2CCCN2C1=O,Ki,Mu-type opioid receptor [2],> 100 µM
same,Ki,[6],> 100 µM
same,Ki,[7],> 100 µM
Cn1cc(C[C@H]2NC(=O)[C@H](Cc3ccccc3)NC(=O)[C@H]3CCCN3C(=O)[C@H](Cc3ccccc3)NC2=O)c2ccccc21,Ki,Mu-type opioid receptor [2],> 100 µM
same,Ki,[6],> 100 µM
same,Ki,[7],> 100 µM
